Key:
[1] = Antitumor activity against human U373MG cells after 5 days by MTT assay; assay type: functional, cell-based, U-373MG ATCC; settings: U373 MG, 120 h
How it was run: (§1)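 Five human cancer lines (prostate PC-3, glioblastoma U373-MG, colorectal LoVo, NSCLC A549, breast MCF-7) plated at 10⁴ to 3×10⁴ cells/mL depending on cell type, allowed 24 h to attach, then cultured 120 h with or without drug at nine concentrations. MTT reduction to formazan read at 570 nm (reference 630 nm).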

[2] = Toxicity in ip dosed B6D2F1 mouse assessed as maximum tolerated dose after 28 days; assay type: organism-based; settings: in vivo
How it was run: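 Healthy mice, three per group, each given a single ip dose and observed for up to 28 days. The MTD index is the highest single dose given without causing any deaths in the group.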

LoVo = assay: Antitumor activity against human LoVo cells after 5 days by MTT assay; assay type: functional, cell-based; settings: 120 h; how it was run: as §1
PC-3 = assay: Antitumor activity against human PC3 cells after 5 days by MTT assay; assay type: functional, cell-based; settings: PC-3, 120 h; how it was run: as §1
A549 = assay: Antitumor activity against human A549 cells after 5 days by MTT assay; assay type: functional, cell-based; settings: A549, 120 h; how it was run: as §1
[3] = Stability in phosphate buffer of pH 7.4 after 6 days; assay type: physicochemical; settings: read-out: Stability
How it was run: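 Compound dissolved at 1 mM in DMSO, diluted with phosphate buffer pH 7.4 to 1 mL, incubated sealed at 37 °C for 6 days. A t0 aliquot was held at 4 °C. HPLC with 280 nm detection and duplicate injections, with expected degradation products as references. Stability is taken as compound peak area over (compound + degradation product) peak area.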

MCF7 [4] = assay: Antitumor activity against human MCF7 cells after 5 days by MTT assay; assay type: functional, cell-based; settings: MCF7, 120 h; how it was run: as §1
SW480 = assay: Inhibition of human SW480 cell proliferation by MTT assay; assay type: functional, cell-based
A-431 = assay: Inhibition of human A431 cell proliferation by MTT assay; assay type: functional, cell-based
EJ = assay: Inhibition of human EJ cell proliferation by MTT assay; assay type: functional, cell-based
NCI-H460 = assay: Inhibition of human NCI-H460 cell proliferation by sulphorodhamine B assay; assay type: functional, cell-based
MCF7 [5] = assay: Inhibition of human MCF7 cell proliferation by MTT assay; assay type: functional, cell-based
KB = assay: Inhibition of human KB cell proliferation by MTT assay; assay type: functional, cell-based
HeLa [6] = assay: Inhibition of human HeLa cell proliferation; assay type: functional, cell-based
SK-MEL = assay: Inhibition of human SK-MEL cell proliferation by MTT assay; assay type: functional, cell-based
MC3T3-E1 = assay: Inhibition of mouse MC3T3-E1 cell proliferation after 48 to 72 hrs; assay type: functional, cell-based
HeLa [7] = assay: Inhibition of human HeLa cell proliferation assessed as bromodeoxyuridine incorporation during DNA synthesis after 48 hrs by ELISA; assay type: functional, cell-based
MG-63 = assay: Inhibition of human MG63 cell proliferation assessed as bromodeoxyuridine incorporation during DNA synthesis after 48 hrs by ELISA; assay type: functional, cell-based; settings: MG-63, 48 h
[8] = Inhibition of mouse NIH/3T3 cell proliferation by MTT assay; assay type: cell-based; settings: NIH3T3

Row | IC50 (LoVo) | IC50 (PC-3) | IC50 (A549) | IC50 (MCF7 [4]) | SMILES | IC50 [1] | remaining at 144 h [3] | also measured
1 | 148 µM | 85 µM | 697 µM | 172 µM | CCCC(=O)N1CCN(c2cc3c(cc2F)c(=O)c(C(=O)O)cn3C2CC2)CC1 | 104 µM |  | 
2 | 39 µM | 3 µM | 15 µM | 621 µM | CCCCCCCCCCCC(=O)OCC(=O)N1CCN(c2cc3c(cc2F)c(=O)c(C(=O)O)cn3C2CC2)CC1 | 49 µM | > 98% | 
3 | 101 µM | 94 µM | 56 µM | 96 µM | CCCCCCCCCCCCCC(=O)N1CCN(c2cc3c(cc2F)c(=O)c(C(=O)O)cn3C2CC2)CC1 | 205 µM |  | 
4 | 766 µM | 745 µM | 742 µM | 828 µM | CCCCCCCCCCCCCC(=O)OCC(=O)N1CCN(c2cc3c(cc2F)c(=O)c(C(=O)O)cn3C2CC2)CC1 | 748 µM |  | 
5 | 29 µM | 23 µM | 16 µM | 818 µM | CCCCCCCC(=O)OCC(=O)N1CCN(c2cc3c(cc2F)c(=O)c(C(=O)O)cn3C2CC2)CC1 | 53 µM | > 97% | 
6 | 323 µM | 680 µM | 584 µM | 803 µM | CC(=O)N1CCN(c2cc3c(cc2F)c(=O)c(C(=O)O)cn3C2CC2)CC1 | 535 µM |  | 
7 | 317 µM | 416 µM | 273 µM | 353 µM | CCCCCCCCCC(=O)OCC(=O)N1CCN(c2cc3c(cc2F)c(=O)c(C(=O)O)cn3C2CC2)CC1 | 291 µM |  | 
8 | 828 µM |  | > 1000 µM | 816 µM | CCCCCCCCCCC(=O)OCC(=O)N1CCN(c2cc3c(cc2F)c(=O)c(C(=O)O)cn3C2CC2)CC1 | > 1000 µM |  | 
9 | 75 µM | 30 µM | 112 µM | 56 µM | CCCCCCCCCCCCCCCC(=O)OCC(=O)N1CCN(c2cc3c(cc2F)c(=O)c(C(=O)O)cn3C2CC2)CC1 | 119 µM |  | 

The next lines start with the compound.

Row | SMILES | IC50 (LoVo) | IC50 (PC-3) | IC50 (A549) | IC50 (MCF7 [4]) | IC50 [1] | remaining at 144 h [3] | also measured
10 | CCCCCCCCCC(=O)N1CCN(c2cc3c(cc2F)c(=O)c(C(=O)O)cn3C2CC2)CC1 | 7 µM | 4 µM | 3 µM | 20 µM | 5 µM | 100% | MTD at 672 h [2]: > 80 mg/kg
11 | CCOC(=O)N1CCN(c2cc3c(cc2F)c(=O)c(C(=O)O)cn3C2CC2)CC1 | 272 µM | 385 µM | > 1000 µM | 455 µM | 228 µM | 100% | MTD at 672 h [2]: > 80 mg/kg
12 | CCCCCC(=O)OCC(=O)N1CCN(c2cc3c(cc2F)c(=O)c(C(=O)O)cn3C2CC2)CC1 | 27 µM | 14 µM | 20 µM | 72 µM | 28 µM | > 99% | 
13 | CCC(=O)N1CCN(c2cc3c(cc2F)c(=O)c(C(=O)O)cn3C2CC2)CC1 | 306 µM | 352 µM | 402 µM | 727 µM | 279 µM |  | 
14 | CCn1cc(C(=O)O)c(=O)c2cc(F)c(N3CCNCC3)nc21 [ENOXACIN] |  |  |  |  |  |  | IC50 (SW480): 159 µM; IC50 (A-431): 150 µM; IC50 (EJ): 178 µM; IC50 (NCI-H460): 36 µM; IC50 (MCF7 [5]): 193 µM; IC50 (KB): 137 µM; IC50 (HeLa [6]): 170 µM; IC50 (SK-MEL): 196 µM
15 | N[C@@H]1[C@H]2CN(c3nc4c(cc3F)c(=O)c(C(=O)O)cn4-c3ccc(F)cc3F)C[C@@H]12 [TROVAFLOXACIN] |  |  |  |  |  |  | IC50 (MC3T3-E1): < 1.2 µM
16 | COc1c(N2C[C@@H]3CCCN[C@@H]3C2)c(F)cc2c(=O)c(C(=O)O)cn(C3CC3)c12 [MOXIFLOXACIN] |  |  |  |  |  |  | IC50 (HeLa [7]): 320 µM; IC50 (MG-63): 230 µM
17 | CCCCCCCCCCOC(=O)N1CCN(c2cc3c(cc2F)c(=O)c(C(=O)O)cn3C2CC2)CC1 | 32 µM | 24 µM | 44 µM | 20 µM | 401 µM |  | 
18 | CCCCCCCCOC(=O)N1CCN(c2cc3c(cc2F)c(=O)c(C(=O)O)cn3C2CC2)CC1 | 43 µM | 24 µM | 21 µM | 23 µM | 79 µM | 100% | MTD at 672 h [2]: > 80 mg/kg
19 | C[C@@H]1CN(c2c(F)c(N)c3c(=O)c(C(=O)O)cn(C4CC4)c3c2F)C[C@H](C)N1 [SPARFLOXACIN] |  |  |  |  |  |  | IC50 [8]: 122 µM; IC50 (HeLa [6]): 265 µM
20 | NC1CCN(c2nc3c(cc2F)c(=O)c(C(=O)O)cn3-c2ccc(F)cc2F)C1 (configuration not stated) [TOSUFLOXACIN] |  |  |  |  |  |  | IC50 (HeLa [6]): 32 µM
